Here are results for 23 molecules from PubChem BioAssay.

Values without a mark were called inactive. Records with an inconclusive call do not appear. The source made the active and inactive calls.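 Rule for the calls, unless noted: active = RAM network inhibition above 8.4% in each of two replicates, 3 SD over the compound average; inconclusive = above 8.4% inhibition in only one replicate; inactive = 8.4% inhibition or less in each replicate.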

In general, viability refers to a read-out of living cells in per cent, often relative to untreated cells. The inhibition is the relative decrease from the control value, in per cent.

The nature of assay [1]: Restrictive medium S. cerevisiae growth inhibition, OD615, pilot screen of yeast lifespan reduction project, restrictive growth control (AID 706;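 active = growth inhibition above a set limit, 3 SD over mean compound inhibition, in both replicates, cut at about 43% in these data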;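 note: modified DeaD lifespan yeast strain shifted to restrictive glucose medium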). As to conditions: OD615, 48 h, at 10 µM, stronger effect = higher value. The essentials: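 System: modified S. cerevisiae. Buffer or medium: CSMM-D glucose medium. Incubation: 4 h pre-growth plus 48 h compound exposure, 30 °C. Detection: absorbance (optical density) measured at 615 nm.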

The nature of assay [2]: viability gain of MRP-1-high H69AR cells under doxorubicin, pilot screen, MRP-1 activator project, CellTiter-Glo, duplicate (AID 807;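 active = viability increase at or above a cutoff of the median across tested compounds plus 3 SD, cut at about 8.5% in these data, passing the limit was not always enough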;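 note: compound pretreatment 18-22 h then 72 h combined with doxorubicin; 0% = doxorubicin alone and 100% = vehicle without doxorubicin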). As to conditions: H69AR viability with doxorubicin, CellTiter-Glo luminescence; at 10 µM; stronger effect = higher value. In general terms: ATP-based viability assays read luminescence as a measure of living cells.
Assay [3] in a line: growth suppression of beta-catenin knockout HCT116, pilot screen, human colon tumor cells (AID 823;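 active = cell viability at or below a set limit in both duplicate runs, the limit being the all-compound median minus 4 SD, cut at about 23% in these data, passing the limit was not always enough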;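 note: 0% = wells killed by 20 µM Hyamine and 100% = untreated DMSO cell wells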). As to conditions: CellTiter-Glo, 60 h, at 10 µM, stronger effect = lower value.
Assay [4] in a line: growth suppression of PTEN-deleted HCT116, pilot screen, cell-based, HCT116 clonal line, CellTiter-Glo (AID 824;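 active = viability at or below 27.92% in each of two runs, the all-compound median minus 4 SD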;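 note: 0% = 20 µM Hyamine control and 100% = vehicle cell control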). To be noted: 60 h, at 10 µM, stronger effect = lower value.
The nature of assay [5]: inhibitors of the yeast RAM network, pilot screen, dse1pr::URA3 reporter, 5-FOA selection (AID 869;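 active = inhibition over a set limit, the all-compound mean plus 3 SD, in both replicate runs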;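 note: 0% = DMSO wells with no growth and 100% = 10 µM 1-NA-PP1 with full growth; RAM network block rescues cells from 5-FOA so hits raise OD615 growth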). As to conditions: S. cerevisiae dse1pr::URA3 5-FOA growth, OD615, 2 d; at 10 µM; stronger effect = higher value; strain carries analog-sensitive mutant Cbk1 kinase.
Assay [6] is described as follows: RAM signaling pathway blockade in yeast – S. cerevisiae, Pdr1DBD-CYC8 efflux-inhibited sensitized strain, primary screen (AID 1298).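 Note: 0% = DMSO untreated cells without growth and 100% = 10 µM 1-NA-PP1 full growth; higher means more yeast growth rescued from 5-FOA killing.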 As to conditions: S. cerevisiae cbk1-as DSE1-URA3 strain, 5-FOA growth OD615, 2 d; at 50 µM; stronger effect = higher value.
Assay [7] is described as follows: OD615 S. cerevisiae growth inhibition, permissive medium, pilot counter-assay, permissive growth control for S. cerevisiae lifespan shortening project (AID 705;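 active = growth inhibition above 25% in both replicates, a cutoff set 3 SD above the mean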). To be noted: OD615, 24 h, at 10 µM, stronger effect = higher value. The essentials:
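assay system = Saccharomyces cerevisiae strain carrying genetically modified DeaD replicative-lifespan system | technique = absorbance (optical density) at 615 nm | buffer or medium = permissive raffinose/galactose medium | timing = cells pre-grown 4 h, then 24 h compound exposure, 30 °C humidified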

For the molecule `CSc1nc(-c2ccccc2)nc2[nH]ccc(=O)c12`, in assay [1], the growth inhibition is -18.3%. Moreover, the viability increase in assay [2] is -3.93%. The results for the viability in assay [3] and in assay [4] were 76% and 80.6%, respectively. Also, the inhibition in assay [5] was 0.065%. In addition, in assay [6], the RAM network inhibition was 1.4%.

`CCOC(=O)CNC(=O)CSc1nnc(-c2ccco2)n1Cc1ccco1`: the growth inhibition in assay [7] is 6.66%. In assay [2], the viability increase is -2.83%. Besides, the viability in assay [3] is 97.2%; in assay [4] it was 98.2%. Moreover, the inhibition in assay [5] is 0.765%. In addition, the RAM network inhibition in assay [6] is 3.76%.

On to `CCOc1cccc(C(=O)Nc2cc(-c3nn4c(C)nnc4s3)ccc2C)c1`, for which the growth inhibition in assay [7] was 9.19%. Moreover, the viability increase in assay [2] is -4.79%. In addition, the viability is 100% in assay [3] and 93.6% in assay [4]. The inhibition in assay [5] is 0.07%. The RAM network inhibition in assay [6] was 2.22%.

On to `COC(=O)Cn1c(=NC(=O)CSC(C)=O)sc2ccccc21`, for which the growth inhibition in assay [7] was 4.79%. Moreover, the viability increase in assay [2] is -1.9%. The viability in assay [3] is 98.5%; in assay [4], 101%. In assay [5], the inhibition was 2.89%. Besides, the RAM network inhibition in assay [6] was 5.91%.

With `Cn1c(C(=O)N2CCC(C(=O)N3CCN(Cc4ccc5c(c4)OCO5)CC3)CC2)cc2sccc21`, the growth inhibition in assay [7] is -9.98%. Further, the viability increase in assay [2] was -2.38%. In addition, the viability in assay [3] was 70.9%; in assay [4] it was 71.1%. Besides, in assay [5], the inhibition is 1.03%. Further, the RAM network inhibition in assay [6] is 3.95%.

Take `O=C(O)C1CC=CCC1C(=O)NCc1cn2ccccc2n1` (stereo unspecified): the growth inhibition in assay [1] was -15.1%. In assay [2], the viability increase is -2.16%. The viability was 103% in assay [3] and 96.1% in assay [4]. Besides, in assay [5], the inhibition is 2.84%. In addition, the RAM network inhibition in assay [6] was 4.32%.

Consider `Cc1ccc(/C=c2/sc3nnc(-c4ccccc4Cl)n3c2=O)o1`, for which the growth inhibition in assay [7] was -7.07%. Also, the viability increase in assay [2] was -5%. Moreover, the viability in assay [3] is 90.9%; in assay [4], 93%. The inhibition in assay [5] is 0.785%. In addition, the RAM network inhibition in assay [6] was 3.46%.

Consider `CCOc1ccc2nc(N3CCC(C(=O)N4CCN(c5ncccn5)CC4)CC3)sc2c1`, for which the growth inhibition in assay [1] was 25.2%. Moreover, the viability increase in assay [2] was -3.04%. The figures for the viability in assay [3] and in assay [4] were 82.1% and 90.9%, respectively. Also, in assay [5], the inhibition was 1.76%. For the same molecule, the RAM network inhibition in assay [6] was -1.59%.

As to `CCCc1nc2sc3c(SCC(=O)NCc4ccco4)ncnc3c2c2c1CCC2`, the growth inhibition in assay [7] was -1.16%. Moreover, in assay [2], the viability increase is -6.5%. The viability in assay [3] is 47.4%. The inhibition in assay [5] is 2.37%. Also, in assay [6], the RAM network inhibition was 4.21%.

Take `COc1cc(C2CC(=O)N3CN(Cc4ccco4)CSC3=C2C#N)ccc1OCc1ccccc1` (stereo unspecified): in assay [7], the growth inhibition was 7.01%. In addition, the viability increase in assay [2] was -5.42%. For the same molecule, the viability in assay [3] is 77.8%; in assay [4], 83.5%. Moreover, the inhibition in assay [5] is 1.65%. In addition, the RAM network inhibition in assay [6] is 2.55%.

Take `COc1ccc(OC)c(C2CC(=O)N3CN(c4cccc(Cl)c4)CSC3=C2C#N)c1` (stereo unspecified): in assay [7], the growth inhibition was 1.31%. In addition, the viability increase in assay [2] was -2.23%. Further, the viability was 100% in assay [3] and 95.4% in assay [4]. Besides, the inhibition in assay [5] is 2.46%. Further, the RAM network inhibition in assay [6] is 8.89%.

Take `c1cncc(-c2nnc(SCc3cccc4ccccc34)o2)c1`: in assay [7], the growth inhibition was -6.93%. The viability increase in assay [2] was -0.01%. In addition, the viability in assay [3] is 103%; in assay [4] it was 91%. The inhibition in assay [5] was 1.16%. In addition, the RAM network inhibition in assay [6] was 0.49%.

As to `c1ccc(Cc2nnc3sc(-c4ccco4)nn23)cc1`, in assay [1], the growth inhibition was 68.7% (active). Besides, the viability increase in assay [2] was -5.05%. Also, the results for the viability in assay [3] and in assay [4] were 108% and 94.7%, respectively. The inhibition in assay [5] was 1.98%. Besides, the RAM network inhibition in assay [6] is 5.97%.

For `COc1ccc(S(=O)(=O)N2CCN(c3ccc4nnc(-c5ccc(F)cc5)n4n3)CC2)cc1`, the growth inhibition in assay [7] is 16.1%. Besides, the viability increase in assay [2] is -6.07%. Further, the viability in assay [3] was 46.4%; in assay [4], 38.6%. Also, the inhibition in assay [5] is 1.78%. The RAM network inhibition in assay [6] was 1.48%.

For `COc1ccc(OCc2nnc3n2N=C(c2ccc(Br)cc2)CS3)cc1`, the growth inhibition in assay [7] is 3.29%. For the same molecule, the viability increase in assay [2] was 2.18%. Also, the figures for the viability in assay [3] and in assay [4] were 70% and 72.2%, respectively. In addition, the inhibition in assay [5] was 0.955%. Besides, in assay [6], the RAM network inhibition was 3.18%.

Take `Cc1cc(/C=N/n2cnnc2)c(C)n1-c1ccc(OCc2ccccc2F)cc1`: the growth inhibition in assay [7] is -0.03%. Further, the viability increase in assay [2] was -6.9%. The viability is 8.8% (active) in assay [3] and 13.7% (active) in assay [4]. Further, the inhibition in assay [5] was 1.2%. Moreover, the RAM network inhibition in assay [6] was 11.1%.

`COC(=O)c1cc(CSc2nc3ccc(C)cc3[nH]2)oc1C`: the growth inhibition in assay [1] is 4.74%. Besides, the viability increase in assay [2] was -0.15%. Moreover, the figures for the viability in assay [3] and in assay [4] were 46.6% and 63.5%, respectively. Further, in assay [5], the inhibition is 0.105%. Besides, in assay [6], the RAM network inhibition was 4.81%.

For the molecule `CCC1(C)Cc2nc3sc(C(=O)O)c(N)c3cc2CO1` (stereo unspecified), the growth inhibition in assay [7] was -4.39%. The viability increase in assay [2] was -3.61%. The viability in assay [3] is 94.2%. Moreover, the inhibition in assay [5] was 1.71%. Moreover, in assay [6], the RAM network inhibition was 6.29%.

For the molecule `COc1ccc(OCC(=O)Nc2cc(OC)cc(OC)c2)cc1`, in assay [1], the growth inhibition is 7.43%. In addition, the viability increase in assay [2] is -3.71%. The values for the viability in assay [3] and in assay [4] were 88.7% and 93.9%, respectively. For the same molecule, in assay [5], the inhibition is -0.89%. Besides, in assay [6], the RAM network inhibition was -2.47%.

In the case of `CCC(C)N1CC23C=CC(O2)C(C(=O)OC)C3C1=O` (stereo unspecified), in assay [7], the growth inhibition is 0.035%. Moreover, in assay [2], the viability increase is 1.12%. Besides, the figures for the viability in assay [3] and in assay [4] were 109% and 106%, respectively. The inhibition in assay [5] is 0.115%. Further, in assay [6], the RAM network inhibition is 1.34%.

Consider `Cc1ccc(S(=O)(=O)Nc2nc(C)cc(NCCN)n2)cc1`, for which the growth inhibition in assay [1] is -2.19%. Besides, in assay [2], the viability increase was -0.98%. For the same molecule, the viability in assay [3] was 94.3%; in assay [4], 88.5%. Also, the inhibition in assay [5] is 0.48%. In addition, the RAM network inhibition in assay [6] was 2.5%.

For the molecule `CC(=O)C(Sc1ccc2nnc(-c3ccc(C)cc3)n2n1)C(C)=O`, the growth inhibition in assay [7] is 1.31%. In addition, the viability increase in assay [2] is -4.69%. The viability in assay [3] is 101%; in assay [4], 95.3%. Besides, the inhibition in assay [5] was 2.04%. In addition, the RAM network inhibition in assay [6] is 6.06%.

For `CC(=O)NC1(NC(C)=O)CCN(C)C(c2ccccc2)C1C` (stereo unspecified), in assay [1], the growth inhibition was -6.19%. Also, the viability increase in assay [2] is -2%. In addition, the viability is 98.2% in assay [3] and 100% in assay [4]. The inhibition in assay [5] was 1.46%. In assay [6], the RAM network inhibition was 1.13%.
